# Reference: ChEMBL document CHEMBL1139366, “Non-peptide macrocyclic histone deacetylase inhibitors” (J Med Chem, 2009)
# Legend:
# NCI-H69 = assay: Cytotoxicity against human NCI-H69 cells after 72 hrs by trypan blue exclusion assay; type: functional, cell-based; details: NCI-H69, 72 h
# DU-145 = assay: Cytotoxicity against human DU145 cells after 72 hrs by trypan blue exclusion assay; type: functional, cell-based; details: DU-145, 72 h
# Procedure, shortened: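 DU-145 prostate cancer cells kept in recommended complete medium at 37 °C, 5% CO₂, passaged 24 h before dosing. Compounds taken from 10 mM DMSO stocks and diluted in DMSO plus fresh medium, final DMSO 0.1%; control wells got fresh medium only. Viability read by trypan blue staining after 72 h. EC₅₀ = concentration giving 50% loss of viability, from duplicate of four simultaneous experiments.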
# Histone deacetylase 8 = target: T1, Histone deacetylase 8 (Homo sapiens, UniProt Q9BY41); assay: Inhibition of HDAC8 from human HeLa cells nuclear extract by cell free fluorimetric assay
# T1 sequence (Q9BY41 whole entry): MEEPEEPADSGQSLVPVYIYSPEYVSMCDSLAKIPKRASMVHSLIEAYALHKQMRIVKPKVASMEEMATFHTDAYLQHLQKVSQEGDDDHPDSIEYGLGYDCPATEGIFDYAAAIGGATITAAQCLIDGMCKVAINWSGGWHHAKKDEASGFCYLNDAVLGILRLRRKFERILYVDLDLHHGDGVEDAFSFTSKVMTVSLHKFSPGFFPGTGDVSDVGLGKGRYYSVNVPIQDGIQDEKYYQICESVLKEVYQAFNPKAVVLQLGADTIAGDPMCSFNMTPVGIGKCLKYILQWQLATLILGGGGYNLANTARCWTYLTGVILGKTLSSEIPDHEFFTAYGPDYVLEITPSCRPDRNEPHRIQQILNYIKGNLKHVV
# [1] = target: Histone deacetylase (HDAC1 and HDAC2) (Homo sapiens, UniProt Q13547+Q92769); assay: Inhibition of HDAC1/2 from human HeLa cells nuclear extract by cell free fluorimetric assay; type: cell-based
# SK-MES-1 = assay: Cytotoxicity against human SKMES1 cells after 72 hrs by trypan blue exclusion assay; type: functional, cell-based; details: SK-MES-1, 72 h
# [2] = target: T2, Protein deacetylase HDAC6 (Homo sapiens, UniProt Q9UBN7); assay: Inhibition of HDAC6 from human HeLa cells nuclear extract by cell free fluorimetric assay
# T2 sequence (Q9UBN7 whole entry): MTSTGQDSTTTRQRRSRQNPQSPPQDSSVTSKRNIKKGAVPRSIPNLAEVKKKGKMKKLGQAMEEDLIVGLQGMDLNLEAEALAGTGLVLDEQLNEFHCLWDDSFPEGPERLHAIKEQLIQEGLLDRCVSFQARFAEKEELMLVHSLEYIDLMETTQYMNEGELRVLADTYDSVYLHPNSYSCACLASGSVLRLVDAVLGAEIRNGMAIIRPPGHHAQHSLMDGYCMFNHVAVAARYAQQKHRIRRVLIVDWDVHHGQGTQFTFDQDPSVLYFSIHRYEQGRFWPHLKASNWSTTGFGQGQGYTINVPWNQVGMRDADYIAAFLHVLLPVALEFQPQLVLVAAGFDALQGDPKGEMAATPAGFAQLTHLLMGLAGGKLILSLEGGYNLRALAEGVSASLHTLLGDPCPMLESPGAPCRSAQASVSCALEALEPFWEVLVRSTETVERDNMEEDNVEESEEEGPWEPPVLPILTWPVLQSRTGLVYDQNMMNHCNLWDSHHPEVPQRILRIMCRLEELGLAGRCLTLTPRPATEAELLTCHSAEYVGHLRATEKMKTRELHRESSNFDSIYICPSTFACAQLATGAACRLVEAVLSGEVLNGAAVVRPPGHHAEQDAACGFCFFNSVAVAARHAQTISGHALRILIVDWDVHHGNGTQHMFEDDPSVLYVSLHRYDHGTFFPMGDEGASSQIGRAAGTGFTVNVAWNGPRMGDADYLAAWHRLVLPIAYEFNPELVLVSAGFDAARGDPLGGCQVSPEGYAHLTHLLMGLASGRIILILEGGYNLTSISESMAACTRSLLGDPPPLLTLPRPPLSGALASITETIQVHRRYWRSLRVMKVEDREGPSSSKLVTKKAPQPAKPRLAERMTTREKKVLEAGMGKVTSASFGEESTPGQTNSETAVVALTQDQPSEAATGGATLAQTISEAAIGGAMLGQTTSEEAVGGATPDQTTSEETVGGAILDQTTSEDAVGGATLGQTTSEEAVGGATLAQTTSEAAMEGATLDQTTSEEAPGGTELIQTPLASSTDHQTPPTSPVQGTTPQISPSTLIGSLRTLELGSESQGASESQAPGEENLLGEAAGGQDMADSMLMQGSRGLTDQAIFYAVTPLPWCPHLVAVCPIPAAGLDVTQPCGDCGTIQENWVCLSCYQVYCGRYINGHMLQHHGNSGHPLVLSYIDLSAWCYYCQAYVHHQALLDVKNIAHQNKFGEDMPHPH
# HMEC = assay: Cytotoxicity against HMEC after 72 hrs by trypan blue exclusion assay; type: ADME, cell-based; details: Homo sapiens
# [3] = Cytotoxicity against human primary lung fibroblasts after 72 hrs by trypan blue exclusion assay; type: ADME, cell-based; details: Fibroblast
Structure (SMILES),EC50 (NCI-H69),EC50 (DU-145),IC50 (Histone deacetylase 8),IC50 [1],EC50 (SK-MES-1),IC50 [2],EC50 (HMEC),EC50 [3]
CC[C@H]1OC(=O)[C@H](C)[C@@H](O)[C@H](C)[C@@H](O[C@@H]2O[C@H](C)C[C@H](N(C)Cc3ccc(-c4cn(CCCCCCC(=O)NO)nn4)cc3)[C@H]2O)[C@](C)(O)C[C@@H](C)CN(C)[C@H](C)[C@@H](O)[C@]1(C)O,3010 nM,1970 nM,1020 nM,10.6 nM,2560 nM,117 nM,> 10000 nM,> 10000 nM
CC[C@H]1OC(=O)[C@H](C)[C@@H](O[C@H]2C[C@@](C)(OC)[C@@H](O)[C@H](C)O2)[C@H](C)[C@@H](O[C@@H]2O[C@H](C)C[C@H](N(C)Cc3ccc(-c4cn(CCCCCCC(=O)NO)nn4)cc3)[C@H]2O)[C@](C)(O)C[C@@H](C)CN(C)[C@H](C)[C@@H](O)[C@]1(C)O,3450 nM,1880 nM,994 nM,13.9 nM,2330 nM,78 nM,> 10000 nM,> 10000 nM
CC[C@H]1OC(=O)[C@H](C)[C@@H](O[C@H]2C[C@@](C)(OC)[C@@H](O)[C@H](C)O2)[C@H](C)[C@@H](O[C@@H]2O[C@H](C)C[C@H](N(C)Cc3ccc(-c4cn(CCCCCCC(=O)NO)nn4)cc3)[C@H]2O)[C@](C)(OC)C[C@@H](C)C(=O)[C@H](C)[C@@H](O)[C@]1(C)O,1450 nM,1120 nM,,4.1 nM,1330 nM,89.3 nM,> 10000 nM,> 10000 nM
CC[C@H]1OC(=O)[C@H](C)[C@@H](O)[C@H](C)[C@@H](O[C@@H]2O[C@H](C)C[C@H](N(C)Cc3ccc(-c4cn(CCCCCCC(=O)NO)nn4)cc3)[C@H]2O)[C@](C)(OC)C[C@@H](C)C(=O)[C@H](C)[C@@H](O)[C@]1(C)O,1490 nM,1050 nM,,1.9 nM,1280 nM,148 nM,> 10000 nM,> 10000 nM
